Article PMC10883021 (ACS Omega, 2024)
Read-outs that look alike come from different tables or passages of the source.

Key:
[1] = test system: MDA-MB-231 breast cancer cell line; test: MTT cell viability assay, MDA-MB-231 breast cancer cells; type: cell-based, human; conditions: read-out: IC50 on MDA-MB-231
In short: (§1)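 Cells grown in DMEM with 10% FBS, 100 units/ml penicillin/streptomycin and 2 mM L-glutamine at 37 °C, 5% CO₂. 5 × 10³ cells/well were seeded and attached overnight, then given test compound at 0–200 μM for 48 h. MTT was added for 4 h at 37 °C and absorbance read at 570 nm. Viability was taken relative to untreated control cells. Mean ± SD from at least three independent experiments.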

[2] = test system: T47D breast cancer cell line; test: MTT cell viability assay, T47D breast cancer cells; type: cell-based, human; conditions: 48 h, read-out: IC50 on T47D
In short: as §1

[3] = test system: MCF-7 breast cancer cells; conditions: 0–100 μM; cited from earlier work
[4] = test system: MDA-MB-231 breast cancer cells; conditions: 0–100 μM; cited from earlier work
[5] = test system: HaCaT human keratinocyte cell line; test: MTT cell viability assay, HaCaT control cells; type: cell-based; conditions: 48 h, read-out: IC50 on HaCaT (human fibroblasts in text)
In short: as §1

IC50 ([1]; Homo sapiens, MDA-MB-231, 48 h) | IC50 ([2]; Homo sapiens, T47D) | IC50 ([1]; MTT, 48 h, 0–200 μM) | IC50 ([2]; MTT, 0–200 μM) | Molecule | cytotoxic effect on MCF-7 [3] | cytotoxic effect on MDA-MB-231 [4] | IC50 ([5]; Homo sapiens, HaCaT) | IC50 ([5]; MTT, 0–200 μM)
67.2 ± 5.72 µM | 67.7 ± 5.9 µM | – | – | O=Cc1ccc(O)c(O)c1 [Compound 11, 3,4-dihydroxybenzaldehyde] | did not show an anticancer effect | did not show an anticancer effect | 115 ± 7.69 µM | –
– | – | – | – | COc1cc([C@@H]2c3cc4c(cc3[C@@H](O[C@@H]3O[C@@H]5CO[C@@H](C)O[C@H]5[C@H](O)[C@H]3O)[C@H]3COC(=O)[C@H]23)OCO4)cc(OC)c1O [etoposide, reference compound] | – | – | 4.86 ± 0.35 µM | –
– | – | 63.8 ± 10.3 µM | 44.4 ± 2.7 µM | coelonin [Compound 10] | – | – | – | 114 ± 7.65 µM
